Tested on: MS2 coat protein
Experiment: apparent Kd, MS2 coat protein; higher = weaker binding; RNA-MaP array; FMN 200 µM where present
Summary of the method: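 Stalled E. coli RNA polymerase produced the designs on Illumina sequencing-chip clusters. SNAP-549-labelled MS2 coat protein was added from 0.7 or 1.5 nM, doubling to 3 µM, without and then with constant ligand, in 100 mM Tris-HCl pH 7.5, 80 mM KCl, 4 mM MgCl2, BSA, DTT, yeast tRNA and Tween-20. The apparent Kd is the median of filtered per-cluster fits of green signal normalised to red-channel RNA signal and control-cluster median Fmax.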

[1] = designed as: OFF switch for flavin mononucleotide, no ligand
[2] = ligand present: flavin mononucleotide, designed as: OFF switch for flavin mononucleotide
[3] = designed as: ON switch for flavin mononucleotide, no ligand
[4] = ligand present: flavin mononucleotide, designed as: ON switch for flavin mononucleotide

Row | Sequence | apparent Kd [1] [nM] | apparent Kd [2] [nM] | apparent Kd [3] [nM] | apparent Kd [4] [nM]
1 | GUAGCGUAUGUAGGAUAUCGGUCAGUUUCUGAUCGAGAAGGACAUGAGGAUCACCCAUGUAAAUUACCGACUUUGUCGGGCUGC | 8.06 | 12.4 | – | –
2 | GUAAAUCAUGUAGGAUAUGCAUGGCGAAGCUACGCAGAAGGACAUGAGGAUCACCCAUGUUAUAGCUACCCGUUACGGUGGCAA | 100 | 236 | – | –
3 | AGUUAAUAUCGAGGAUAUCCUCAUAUACAUGAGGAUCACCCAUGUAAACAUGGAGAAGGCGAUAUUAACAGCAUGUUACAUGCA | – | – | 377 | 21.9
4 | GGUACUCAAAGAGUACCAAUACGAACAUGAGGAUCACCCAUGUAGGAUAUGCUACUCAAAGAGUAGCAGAAGGAUAUGUGCCUA | 14.7 | 15.3 | – | –
5 | AGCUAGUCAGGAUAUACGAAAAUGUCAGAAGCUGAGAAGGGACAUGAGGAUCACCCAUGUAGAAGGGACUAGCA | 57.5 | 299 | – | –
6 | UCCUUGGUACAGAAGGACCGAGCUCCGUAGCAGGUAGGAUAUGUACAUGAGGAUCACCCAUGUCAGCGGUAAUUGCCAGUAUAC | 54.6 | 27.7 | – | –
7 | AGUUAAUAUCGAGGAUAUGUCUAGACACAUGAGGAUCACCCAUGUAUGUGUAUAGAAGGCGAUAUUAACAGCAUGUUACAUGCA | – | – | 40.2 | 16.7
8 | GGUACCUUCACAGGAUAUGCUAUCCUUUGGGUAGCAGAAGGGUGAUAACAUGAGGAUCACCCAUGUGGUACCGGGCGUGAGCCC | – | – | 1180 | 109
9 | AGAAUGGGCGAGAAGGGAGUACAUGAGGAUCACCCAUGUGGUUCAUGGUGCUCAGGAUAUCGAUAGACCAGGGAGCGUCUCUGA | 30 | 148 | – | –
10 | GGCGGAGUAGGAUAUACAUGAGGAUCACCCAUGUAACCUGAUGGCGUAGGUCUUCUAUGUAGAAGGGCUACGCC | 17.4 | 16.7 | – | –
11 | AAUUAGGUCACAGGAUAUACAACAUCCAUAGCUGUAGAAGGGUGUCAAAAUAAUAUCUGACAUGAGGAUCACCCAUGUUUCCAC | – | – | 15.8 | 12.7
12 | GUAGCUAUCGGAGGAUAUUCAUACGGGAAACGGACAUGAGGAUCACCCAUGUGGCGAAAGCCUUGGGAGAAGGCCGAUAGCUAC | – | – | 37.4 | 8.89
13 | UUGUUCUGAGGAUAUACAUGAGGAUCACCCAUGUGUUUCAGCUAGGAGACUAGCGAAAGUAGAAGGCUGUUCUC | 16.7 | 17.9 | – | –
14 | UCCUCUUUGAAGAAGGCGUGGUUAUGCUAGCCGCGAGGAUAUUCACAUGAGGAUCACCCAUGUGGAUUUCAGUCCGCUCAAAAC | 10.2 | 22.9 | – | –
15 | UGCUUCAUGUAAGGAUAUGCAGCCGUUUCGGCUGCAGAAGGUACUAUAAUACAUGAGGAUCACCCAUGUCUCUCGCAUUGCGAG | – | – | 240 | 95.6
16 | CCUGUGUAAGGAUAUGACAAUGGUAUCUUCGGAUACCAUUGUCAGAAGGUACAUGAGGAUCACCCAUGUAACAC | 15 | 30.4 | – | –
17 | AGGUAGUCAGGAUAUUAGUGGUAGAGGGAUAACUUUAUUGUUGAGAAGGGACAUGAGGAUCACCCAUGUUUUGU | 26.3 | 32.5 | – | –
18 | AAUGAUUGAUGAGGAUAUUGUGGUGAAACACGACGAGAAGGCAUAUGUCACAUGAGGAUCACCCAUGUGAGCUUUGUGGAUAUA | 25 | 28.9 | – | –
19 | CGCAACUCUUCACAUGUAAACAUGAGGAUCACCCAUGUAAUGAGAAGGAGGAAGAAGAGAGAUUCCUAGGAUAUCAGAGUUGCG | 6.83 | 6.52 | – | –
20 | GUCGUGUUAGGAUAUGGCAACGGCUAGGAAACUAGUUGUUGUUAGAAGGAACAUGAGGAUCACCCAUGUAUGAC | 34.3 | 84.3 | – | –
21 | AGCAUUGCUUAGAAGGGAAAUUUAUAAUUUAAUUCAGGAUAUAGAUACAGUACAACAUGAGGACAUGAGGAUCACCCAUGUAUA | – | – | 25.8 | 19.3
22 | UUUUGGCAUGUAGGAUAUGGGUCCGAUUAGGAUUUAGAAGGACAUGAGGAUCACCCAUGUGCAUUUAAUUGGUCUUUAUUUUUU | 64.1 | 85.6 | – | –
23 | CUUUAUCACUAUACAUGAGGAUCACCCAUGUUAUCAUCAUGAGAGGAUAUCGUAUUUGGAUUUUUCGAGAAGGCUCUUUUGUAU | – | – | 108 | 77.1

Source: the EternaBench riboswitch data
